hERG rescue: hERG rescue from dofetilide block, primary screen, cell-based, CHO-hERG, FluxOR thallium flux, dofetilide IC70; dofetilide IC70 present; Voltage-gated inwardly rectifying potassium channel KCNH2 (Homo sapiens), Q12809; 310,000 tested, 0.51% active; activation (rescue from dofetilide block), less the hit threshold, % at 10 µM;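 active means activation above the mean of controls blocked by dofetilide plus 5 SD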;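 further: thallium influx through hERG after potassium depolarization seen as dye fluorescence rise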
KCNQ1 pot: potentiators or activators of KCNQ1 channel, primary screen, cell-based, thallium flux, high-throughput. CHO-K1 KCNQ1, thallium flux FluxOR fluorescence; active compounds read high. 310,000 tested, 0.35% active. B-score at 10 µM. Potassium voltage-gated channel subfamily KQT member 1 (Homo sapiens), P51787;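 active means fluorescence ratio B-score, a plate-corrected score, at least three library SD, with initial intensity B-score within 5 SD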
Target sequence (P51787 whole entry, looked up): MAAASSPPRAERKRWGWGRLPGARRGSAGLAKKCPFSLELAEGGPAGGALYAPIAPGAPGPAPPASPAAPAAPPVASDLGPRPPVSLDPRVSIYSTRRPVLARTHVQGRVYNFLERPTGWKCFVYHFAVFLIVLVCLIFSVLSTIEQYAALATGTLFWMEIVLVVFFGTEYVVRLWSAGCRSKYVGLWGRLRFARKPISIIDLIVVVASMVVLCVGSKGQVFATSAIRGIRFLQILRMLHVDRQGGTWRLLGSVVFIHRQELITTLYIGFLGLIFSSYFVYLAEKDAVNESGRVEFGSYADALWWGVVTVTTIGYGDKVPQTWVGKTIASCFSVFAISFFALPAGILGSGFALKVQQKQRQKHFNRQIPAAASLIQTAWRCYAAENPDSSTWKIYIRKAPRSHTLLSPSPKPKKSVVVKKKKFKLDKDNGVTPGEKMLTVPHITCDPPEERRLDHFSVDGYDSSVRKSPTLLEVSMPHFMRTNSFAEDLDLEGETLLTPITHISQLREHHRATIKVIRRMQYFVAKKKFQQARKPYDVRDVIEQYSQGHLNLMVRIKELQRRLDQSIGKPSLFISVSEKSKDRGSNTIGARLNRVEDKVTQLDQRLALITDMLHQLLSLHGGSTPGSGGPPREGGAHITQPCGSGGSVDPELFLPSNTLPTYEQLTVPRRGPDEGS
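System: Stable KCNQ1 CHO-K1 line | Incubation: 90 min dye loading and 20 min compound exposure, both at room temperature | Measure: Ratio B score | Medium: Assay buffer for compound exposure, DMSO matched across wells | Compound dosing: Single-concentration screen | Probe or stimulus: K+/Tl+ depolarizing stimulus | Measured by: Kinetic FluxOR fluorescence, 10 s baseline plus 110 s post-stimulus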
KCNQ1 block: inhibitors of human KCNQ1 channel, primary screen, cell-based, thallium flux, high-throughput; CHO-K1 KCNQ1, FluxOR thallium flux fluorescence; active compounds read high; 310,000 tested, 1.3% active; B-score at 10 µM; Potassium voltage-gated channel subfamily KQT member 1 (Homo sapiens), P51787;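 active means compounds whose thallium flux B-score, printed positive for inhibition, exceeds three library SD while starting fluorescence stays within three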;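 further: channel opened by potassium depolarization with thallium stimulus after 20 min compound exposure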
KCNK9 inh: KCNK9 potassium channel inhibitors, primary screen, HEK293 cells, thallium flux; AID 488922, 2010; 310,000 tested, 1.2% active; FluxOR thallium flux fluorescence; active compounds read low; B-score at 10 µM;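 active means ratio B-score over 3 SD below the library mean, with starting fluorescence within 5 SD of its mean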;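 further: negative B-score means less thallium flux so channel inhibition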
KCNK3 block: human KCNK3 channel inhibitors, primary screen, CHO cells, FluxOR thallium flux, B-score | Potassium channel subfamily K member 3 (Homo sapiens), O14649 | FluxOR fluorescence; active compounds read low | B-score at 10 µM | 340,000 tested, 0.84% active;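 active means B-score under library mean minus 4 SD, starting fluorescence ratio at most library mean plus 5 SD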;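 further: more negative B-score means stronger inhibition of thallium flux through KCNK3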
Kir21 inh: inhibitors of mouse Kir2.1 inward-rectifier potassium channel; B-score at 10 µM; AID 1672, 2009; 310,000 tested, 0.85% active; Inward rectifier potassium channel 2 (Mus musculus), P35561; HEK293-Kir2.1, FluxOR thallium flux fluorescence; active compounds read low;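 active means fluorescence ratio B-score at or below minus 3 SD of library scores, with starting-brightness B-score within 2 SD, cut at about -4.2 in these data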;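 further: channel flux triggered by added potassium and thallium sulfate stimulus; B-score of peak minus minimum fluorescence over baseline after thallium stimulus; more negative B-score means stronger Kir2.1 block with less thallium influx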
KCNK9 block conf: KCNK9 potassium channel inhibitors, confirmation, HEK293 cells, thallium flux, duplicate. shares compounds with KCNK9 inh. FluxOR thallium flux fluorescence. inhibition, % at 10 µM. 4,900 tested, 43% active. AID 492992, 2010;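 active means thallium signal inhibited by more than 5 SD of the compound-free buffer control wells, on both duplicate plates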;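 further: 0% = assay buffer control wells without compound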
Kir2-1 spec: mouse Kir2.1 channel inhibition, confirmation, selectivity assay for KCNK9 modulator project, cell-based, HEK293, thallium flux. inhibition, % at 10 µM. 4,900 tested, 4% active. shares compounds with KCNK9 inh. Kir2.1 cells, FluxOR thallium flux fluorescence;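 active means thallium signal drop more than 5 SD beyond the mean of the no-compound control wells, seen in both duplicate plates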;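 further: signal is fluorescence rise after thallium addition divided by baseline fluorescence; plate controls were assay buffer only for no effect and full block by chlorpromazine control for full effect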
KCNK9 uninduced: thallium flux in non-induced HEK293 cells, confirmation, counter-screen for KCNK9 inhibitor project, cell-based, second counter screen, non-induced KCNK9-HEK293. 4,900 tested, 40% active. FluxOR thallium flux. AID 492997, 2010. shares compounds with KCNK9 inh. inhibition, % at 10 µM;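 active means thallium signal drop beyond 5 SD of the untreated control mean, on both duplicate plates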;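 further: plate controls were buffer only IC0 wells for no effect and SID17386958 at its maximal inhibitory level for full effect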
Numbers without * were called inactive. Rows were chosen to be rich in hits. Some 3.7% of all compounds tested hit in one or more screens of this group.

What do the screens show for `COc1ccc(NC(=O)c2ccc3[nH]c(C)c(C)c3c2)cc1`?
hERG rescue: -4.5; KCNQ1 pot: inactive; KCNQ1 block: inactive; KCNK9 inh: inactive; KCNK3 block: inactive; Kir21 inh: 1.21

What do the screens show for `CCCN1C(=O)/C(=C\c2ccncc2)SC1=Nc1ccccc1`?
hERG rescue: -12.0; KCNQ1 pot: inactive; KCNQ1 block: inactive; KCNK9 inh: inactive; KCNK3 block: inactive; Kir21 inh: 0.58; KCNK9 block conf: inactive; Kir2-1 spec: inactive; KCNK9 uninduced: inactive

Results for COc1cccc(N2C(=O)Nc3ccc(Br)cc3C2(O)C(=O)NCCCOC(C)C)c1 (configuration not stated) ?
hERG rescue: -11.3; KCNQ1 pot: inactive; KCNQ1 block: inactive; KCNK9 inh: inactive; KCNK3 block: inactive; Kir21 inh: 0.81

What do the screens show for `COc1cccc(OC)c1C(=O)NC(=S)Nc1cc(-c2nc3ccccc3[nH]2)ccc1Cl`?
hERG rescue: -13.7; KCNQ1 pot: inactive; KCNQ1 block: inactive; KCNK9 inh: inactive; KCNK3 block: inactive; Kir21 inh: -0.01

What do the screens show for `Cc1c(Cl)cccc1NC(=S)N(CCN(C)C)C(C)c1ccco1` (configuration not stated)?
hERG rescue: -7.4; KCNQ1 pot: inactive; KCNQ1 block: inactive; KCNK9 inh: inactive; KCNK3 block: inactive; Kir21 inh: 1.75; KCNK9 block conf: inactive; Kir2-1 spec: inactive; KCNK9 uninduced: inactive

How did CSCC[C@H](NC(=O)Cc1c(C)c2cc3c4c(oc3cc2oc1=O)CCCC4)C(=O)O do in these assays?
hERG rescue: -8.4; KCNQ1 pot: inactive; KCNQ1 block: inactive; KCNK9 inh: inactive; KCNK3 block: inactive; Kir21 inh: 0.48

How did Cc1ccc(N(CCCCN2C(=O)c3ccccc3C2=O)C(=O)c2cccs2)cc1 do in these assays?
hERG rescue: -11.4; KCNQ1 pot: inactive; KCNQ1 block: inactive; KCNK9 inh: inactive; KCNK3 block: inactive; Kir21 inh: 0.3; KCNK9 block conf: inactive; Kir2-1 spec: inactive; KCNK9 uninduced: inactive

How did Cc1ccc2c(c1)N(C(=O)CCC(=O)N1CCN(c3cccc(C)c3C)CC1)CCO2 do in these assays?
hERG rescue: -14.0; KCNQ1 pot: inactive; KCNQ1 block: inactive; KCNK9 inh: inactive; KCNK3 block: inactive; Kir21 inh: 0.83; KCNK9 block conf: inactive; Kir2-1 spec: inactive; KCNK9 uninduced: inactive

Results for Nc1[nH]c(=O)nc(Nc2ccccc2)c1N=O ?
hERG rescue: -4.7; KCNQ1 pot: inactive; KCNQ1 block: inactive; KCNK9 inh: inactive; KCNK3 block: inactive; Kir21 inh: 0.57

What do the screens show for `CCOc1cc(C2NC(=O)CCC2[N+](=O)[O-])cc(Br)c1OC` (configuration not stated)?
hERG rescue: -3.8; KCNQ1 pot: inactive; KCNQ1 block: inactive; KCNK9 inh: inactive; KCNK3 block: inactive; Kir21 inh: 1.35

Results for Cc1nn(C)c(C(=O)NNC(=S)Nc2ccc(F)cc2)c1[N+](=O)[O-] ?
hERG rescue: -10.0; KCNQ1 pot: inactive; KCNQ1 block: inactive; KCNK9 inh: inactive; KCNK3 block: inactive; Kir21 inh: 0.74

How did Cc1cccc(N2CCN(Cc3nc(-c4ccc(F)cc4F)oc3C)CC2)n1 do in these assays?
hERG rescue: -22.9; KCNQ1 pot: inactive; KCNQ1 block: inactive; KCNK9 inh: inactive; KCNK3 block: inactive; Kir21 inh: -2.79; KCNK9 block conf: inactive; Kir2-1 spec: inactive; KCNK9 uninduced: inactive

What do the screens show for `CCC(C)NC(=O)c1cccc(OCc2c(C)noc2C)c1` (configuration not stated)?
hERG rescue: -10.5; KCNQ1 pot: inactive; KCNQ1 block: inactive; KCNK9 inh: inactive; KCNK3 block: inactive; Kir21 inh: -0.91

Results for N#Cc1c(Nc2ccc(Cl)cc2)s[nH]c1=O ?
hERG rescue: -8.4; KCNQ1 pot: inactive; KCNQ1 block: inactive; KCNK9 inh: inactive; KCNK3 block: inactive; Kir21 inh: -0.03; KCNK9 block conf: inactive; Kir2-1 spec: inactive; KCNK9 uninduced: inactive

Results for Clc1ccc(CSc2snnc2-c2ccccc2)c(Cl)c1 ?
hERG rescue: -17.4; KCNQ1 pot: inactive; KCNQ1 block: 7*; KCNK9 inh: inactive; KCNK3 block: inactive; Kir21 inh: -2.04; KCNK9 block conf: inactive; Kir2-1 spec: inactive; KCNK9 uninduced: 25.0%*

What do the screens show for `CC1CCCN(C(=O)CSc2nnc(-c3ccncc3)n2C)C1` (configuration not stated)?
hERG rescue: -2.5; KCNQ1 pot: inactive; KCNQ1 block: inactive; KCNK9 inh: inactive; KCNK3 block: inactive; Kir21 inh: -1.35

What do the screens show for `C/C(=N\NC(=S)NCCc1ccccc1)c1cccs1`?
hERG rescue: 3.5; KCNQ1 pot: inactive; KCNQ1 block: inactive; KCNK9 inh: inactive; KCNK3 block: inactive; Kir21 inh: -0.52; KCNK9 block conf: inactive; Kir2-1 spec: inactive; KCNK9 uninduced: inactive

How did O=C1CC(=C(c2ccccc2)c2ccccc2)C(=O)N1CCN1CCN(c2cccc(Cl)c2)CC1 do in these assays?
hERG rescue: -5.1; KCNQ1 pot: inactive; KCNQ1 block: inactive; KCNK9 inh: inactive; KCNK3 block: inactive; Kir21 inh: -0.87; KCNK9 block conf: inactive; Kir2-1 spec: inactive; KCNK9 uninduced: inactive

Source: PubChem (Johns Hopkins Ion Channel Center)
